Entries after “also recorded” stand apart in the source; their conditions may differ.
What was measured:
mefs = experiment: Proliferation of mefs with dox-inducible Chd5 or PHD-mutants; type: cell-based, mouse; conditions: for effect on mef proliferation: dox-induced (0.2 μg/ml dox) vs untreated
Method in brief: (§1)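 Mouse Chd5 (wild-type or PHD point mutants) is introduced by retrovirus in a dox-inducible vector, with SK-N-AS cells stably expressing rtTA. Mefs are seeded at 5 × 10^4 cells per 6 cm dish and SK-N-AS at 2.5 × 10^4 cells. Cells grow in DMEM with 100 μg/ml hygromycin B and 0.5 μg/ml puromycin, ±0.2 μg/ml dox. Cells are counted over days in triplicate (Coulter counter or crystal violet); mean ± S.D., two-tailed t-test.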

[1] = tested on: Chd5 target gene expression; experiment: qRT-PCR of Chd5 target genes in mefs; type: cell-based, mouse; conditions: qRT-PCR normalized with actin, with (+) vs without (−) dox
H3K4me0 peptide = experiment: Peptide pull-down with recombinant wild-type and mutant PHDs or individual PHDs; type: binding; conditions: biotinylated histone peptides; recombinant PHDs of Chd5
H3 peptide = type: binding; conditions: nuclear extracts from mefs; anti-Flag immunoblot
SK-N-AS cells [2] = experiment: Proliferation of SK-N-AS cells with dox-inducible Chd5 or PHD-mutants; type: cell-based, human; conditions: for reduction of SK-N-AS proliferation: dox-induced; for effect on SK-N-AS proliferation: dox-induced (0.2 μg/ml dox) vs untreated
Method in brief: as §1

SK-N-AS cells [3] = experiment: Differentiation of SK-N-AS cells; type: cell-based, human; conditions: for cell morphology / differentiation: SK-N-AS, dox-inducible expression; for MAP2 expression: immunofluorescence, neuronal marker MAP2
unmodified H3 = type: binding; conditions: purified Chd5-PHDs or nuclear lysates expressing Flag-tagged Chd5; unmodified H3 peptides
SK-N-AS cells [4] = experiment: Tumor growth of SK-N-AS cells injected subcutaneously into athymic nude mice; type: in vivo, human; conditions: SK-N-AS cells s.c., dox-diet
Method in brief: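 SK-N-AS cells carry rtTA plus dox-inducible vector, wild-type or PHD-mutant Chd5. 1.6 × 10^6 cells mixed with Matrigel are injected s.c. into irradiated athymic nude mice. One cohort gets normal diet; the other gets dox diet from two days before injection onward. A blinded observer measures tumours. Read-outs are fold increase in tumour volume over 17 days (mean ± S.E.M.) and percentage change, dox-treated versus untreated.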

[5] = tested on: recombinant tandem PHDs of Chd5; experiment: Biotinylated histone peptide pull-down with recombinant Chd5 PHDs; type: binding, mouse; conditions: biotinylated histone peptides; in vitro pull-down
chromatin = experiment: Chromatin fractions from cells expressing Flag-tagged Chd5; type: cell-based

Row | Compound | effect on mef proliferation (mefs) | effect on Chd5 target gene expression in mefs [1] | binding to H3K4me0 peptide (pull-down) (H3K4me0 peptide) | cell morphology / differentiation (SK-N-AS cells [3]) | also measured
1 | C[C@H]1c2cccc(O)c2C(=O)C2=C(O)[C@]3(O)C(=O)C(C(N)=O)=C(O)[C@@H](N(C)C)[C@@H]3[C@@H](O)[C@@H]21 [doxycycline, reference compound] | no significant effect |  |  |  | 
2 | C432W: Chd5 mutant compromised for H3 binding | defective in their ability to inhibit proliferation | not able to inhibit expression of Chd5-bound loci |  |  | 
3 | D346A/D434A: Chd5 double mutant, PHD1-D346A and PHD2-D434A | fail to do so | fail to do so |  |  | 
4 | D346A: Chd5-PHD1 single amino acid mutant; H3-binding-competent | inhibited proliferation to an extent comparable to that of wild-type Chd5; also recorded: inhibit proliferation | repress target gene expression; also recorded: inhibit expression of several Chd5-bound genes | binds the H3K4me0 peptide | intermediate differentiation phenotype | pull-down by H3 peptide of Flag-tagged Chd5 (H3 peptide): are pulled down by H3 peptide; effect on mef proliferation (mefs; listed as Chd5-PHD1-D346A): inhibits cellular proliferation; reduction of SK-N-AS proliferation (SK-N-AS cells [2]): about 17%; effect on SK-N-AS proliferation (SK-N-AS cells [2]): inhibited proliferation; effect on SK-N-AS proliferation (SK-N-AS cells [2]; listed as Chd5-PHD1-D346A): inhibits cellular proliferation; cell morphology / differentiation (SK-N-AS cells [3]; listed as Chd5-D346A): partially-differentiated morphology; relative efficiency of H3 binding (unmodified H3): bind H3 more efficiently than PHD1-D361A, PHD2-D434A, and PHD2-D415A
5 | D361A: Chd5-PHD1 single amino acid mutant compromised for H3 binding | defective in their ability to inhibit proliferation | fail to do so; also recorded: not able to inhibit expression of Chd5-bound loci | compromised binding | classic stem-like neuroblastoma morphology with proliferative foci | effect on mef proliferation (mefs; listed as Chd5-PHD1-D361A): fail to do so; effect on SK-N-AS proliferation (SK-N-AS cells [2]): no such effects are observed; MAP2 expression (SK-N-AS cells [3]): lower expression; effect on tumor growth (SK-N-AS cells [4]): failed to reduce tumor growth
6 | D415A: Chd5 mutant compromised for H3 binding | defective in their ability to inhibit proliferation |  |  |  | 
7 | D434A: Chd5-PHD2 single amino acid mutant compromised for H3 binding | defective in their ability to inhibit proliferation | fail to do so; also recorded: not able to inhibit expression of Chd5-bound loci | compromised binding | classic stem-like neuroblastoma morphology with proliferative foci | effect on mef proliferation (mefs; listed as Chd5-PHD2-D434A): fail to do so; MAP2 expression (SK-N-AS cells [3]): lower expression; effect on tumor growth (SK-N-AS cells [4]): failed to reduce tumor growth
8 | G355A: Chd5 mutant compromised for H3 binding | defective in their ability to inhibit proliferation | not able to inhibit expression of Chd5-bound loci |  |  | 
9 | PHD1: individual PHD of Chd5, PHD1 (345–403) (QDYCEVCQQGGEIILCDTCPRAYHLVCLDPELEKAPEGKWSCPHCEKEGIQWEPKDDDE; PHD1; UniProt A2A8L1 345-403, looked up, fragment) |  |  | same binding preference for H3K4me0 |  | 
10 | PHD2: individual PHD of Chd5, PHD2 (408–465) (GGCEEEEDDHMEFCRVCKDGGELLCCDACPSSYHLHCLNPPLPEIPNGEWLCPRCTCP; PHD2; UniProt A2A8L1 408-465, looked up, fragment) |  |  | same binding preference for H3K4me0; also recorded: highest affinity |  | 
11 | W384A: H3-binding-competent Chd5-PHD mutant | inhibited proliferation to an extent comparable to that of wild-type Chd5; also recorded: inhibit proliferation | inhibit expression of several Chd5-bound genes |  |  | 
12 | unmodified H3 (1–21) peptide: biotinylated histone H3 (1–21) peptide |  |  |  |  | binding to recombinant tandem PHDs of Chd5 (pull-down) [5]: bind
13 | wild-type Chd5: full-length mouse Chd5 (chromodomain helicase DNA-binding protein 5) | inhibited proliferation; also recorded: inhibits cellular proliferation | repress target gene expression |  | flat epithelial-like morphology; also recorded: differentiated cellular morphology | pull-down by H3 peptide of Flag-tagged Chd5 (H3 peptide): are pulled down by H3 peptide; inhibition of proliferation in mefs (mefs; dox-induced, see Figure 3A): 54%; effect on Chd5 target gene expression in mefs ([1]; listed as Chd5): inhibits expression of the oncogenic PcG protein Bmi1; reduction of SK-N-AS proliferation (SK-N-AS cells [2]): about 17%; effect on SK-N-AS proliferation (SK-N-AS cells [2]): inhibited proliferation; also recorded: inhibits cellular proliferation; MAP2 expression (SK-N-AS cells [3]): increased expression; also recorded: increase in MAP2 expression; effect on tumor growth (SK-N-AS cells [4]): reduces tumorigenesis in vivo much more efficiently; association with chromatin (chromatin): associated with chromatin

— PMC3575599 (Cell reports, 2013)
